From ChEMBL document CHEMBL3877257, “New isoxazolidinone and 3,4-dehydro-β-proline derivatives as antibacterial agents and MAO-inhibitors: A complex balance between two activities” (Eur J Med Chem, 2016)
In brackets after ≈: the same amount, converted by molar mass.

Tests used:
Staphylococcus aureus [1] = assay: Antibacterial activity against Staphylococcus aureus ATCC 29213 after 18 to 24 hrs by broth microdilution method; format: functional
Method in brief: (§1)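 Broth microdilution per CLSI: serial 2-fold dilutions in Mueller-Hinton broth, compounds dissolved in DMSO; equal volume of inoculum at 1x10^6 CFU/mL added to each well; 37 C for 18-24 h. MIC = lowest concentration with no visible turbidity. Clinical S. aureus strains (MRSA and MSSA) were 12 recent isolates with characterized susceptibility.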

Enterococcus faecalis = assay: Antibacterial activity against Enterococcus faecalis ATCC 29212 after 18 to 24 hrs by broth microdilution method; format: functional; method in brief: as §1
[2] = Cytotoxicity against human HepG2 cells assessed as cell viability at 100 ug/mL after 24 hrs by prestoblue assay; format: toxicity, cell-based; conditions: read-out: Activity
Method in brief: (§2)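 HepG2 grown in DMEM with 10% heat-inactivated FBS on collagen; seeded at 45,000 cells/cm2, treated two days later for 24 h across 10-100 µg/mL. Viability read with resazurin-based PrestoBlue, 1 h at 37°C, absorbance 570 nm (reference 600 nm). Mean ± SEM, three experiments in triplicate, Student's t test.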

HepG2 [3] = assay: Inhibition of MAO activity in human HepG2 cells at 10 ug/mL after 24 hrs by spectrophotometric method; format: cell-based
Method in brief: (§3)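 HepG2 on collagen, seeded at 45,000 cells/cm2, dosed two days later at 10-100 µg/mL for 24 h. Lysate MAO was measured by Amplex Red/HRP H2O2 detection, 30 min at room temperature, absorbance 570 nm. Mean ± SEM of three experiments in triplicate.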

HepG2 [4] = assay: Inhibition of MAO activity in human HepG2 cells at 100 ug/mL after 24 hrs by spectrophotometric method; format: cell-based; method in brief: as §3
Staphylococcus aureus [5] = assay: Antibacterial activity against Staphylococcus aureus clinical isolate after 18 to 24 hrs by broth microdilution method; format: functional; method in brief: as §1
[6] = Cytotoxicity against human HepG2 cells assessed as decrease in cell viability at 10 ug/mL after 24 hrs by prestoblue assay; format: toxicity, cell-based; conditions: hepg2, 24 h; method in brief: as §2

Row | Structure (SMILES) | MIC (Staphylococcus aureus [1]) [µg/mL] | MIC (Enterococcus faecalis) [µg/mL] | MIC (Staphylococcus aureus [5]) [µg/mL] | MIC50 (Staphylococcus aureus [5]) [µg/mL] | MIC90 (Staphylococcus aureus [5]) [µg/mL] | viability at 24 h, 100 ug/mL [2] [%] | inhibition (HepG2 [3]) [%] | inhibition (HepG2 [4]) [%] | Activity [6]
1 | CCNC(=O)C1C(=O)ON(C(=O)c2ccc(N3CCOCC3)c(F)c2)C1C(C)C (stereo not drawn) | > 128 | > 128 | > 128 | > 128 | > 128 | 10 | 25 | 45 | Non-Toxic
2 | CCNC(=O)C1C(=O)ON(C(=O)c2ccc(N3CCOCC3)c(F)c2)C1C1CCCCC1 (stereo not drawn) | > 128 | > 128 | 32 to 128 (≈ 71.5 to 286 µM) | 64 (≈ 143 µM) | > 128 | 10 | 25 | 45 | Non-Toxic
3 | CC(=O)NC[C@H]1CN(c2ccc(N3CCOCC3)c(F)c2)C(=O)O1 [LINEZOLID] |  |  | 1 to 4 (≈ 2.96 to 11.9 µM) | 2 (≈ 5.93 µM) | 2 (≈ 5.93 µM) |  |  | 15 | 

Second part, led by results:

Row | MIC (Staphylococcus aureus [1]) [µg/mL] | MIC (Enterococcus faecalis) [µg/mL] | MIC (Staphylococcus aureus [5]) [µg/mL] | MIC50 (Staphylococcus aureus [5]) [µg/mL] | MIC90 (Staphylococcus aureus [5]) [µg/mL] | Structure (SMILES) | viability at 24 h, 100 ug/mL [2] [%] | inhibition (HepG2 [3]) [%] | inhibition (HepG2 [4]) [%] | Activity [6]
4 | > 128 | > 128 | > 128 | > 128 | > 128 | CCNC(=O)C1=CCN(C(=O)c2ccc(N3CCOCC3)c(F)c2)[C@H]1C(C)C | 20 | 25 | 45 | Non-Toxic
5 | > 128 | > 128 | > 128 | > 128 | > 128 | CCNC(=O)C1=CCN(C(=O)c2ccc(N3CCOCC3)c(F)c2)[C@@H]1C(C)C | 10 |  |  | Non-Toxic
